# The source made the active and inactive calls. The rule behind the calls is not given here.
# Tests used:
# [1] = molecular target: T1, Protein lin-28 homolog A (Mus musculus, UniProt Q8K3Y3); experiment: (§1) Binding affinity to mouse N-terminal Halo-fused/biotin-labelled Lin28A expressed in Escherichia coli BL21(DE3) assessed as inhibition of protein interaction with pre-Let-7d microRNA measured after 1 hr by cat-ELCCA
# T1 sequence (Q8K3Y3 whole entry): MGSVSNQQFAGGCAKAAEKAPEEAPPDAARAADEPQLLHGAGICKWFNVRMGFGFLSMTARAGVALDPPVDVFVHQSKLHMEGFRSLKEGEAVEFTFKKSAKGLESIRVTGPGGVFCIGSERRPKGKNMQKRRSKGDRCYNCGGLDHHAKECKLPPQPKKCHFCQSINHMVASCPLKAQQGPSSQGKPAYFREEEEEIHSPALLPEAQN
# Outline: (§2)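 Biotinylated HaloTag-mLin28A (10 μL of 200 nM in storage buffer) immobilized on streptavidin plates overnight at 4 °C. TCO-pre-let-7d (200 nM in binding buffer) added with compound, 5% DMSO final, 1 h at 25 °C. Then mTet-HRP (750 nM) click for 1 h at 25 °C, washes, chemiluminescent read. CRCs were eight points, 3.3–120 μM.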
# [2] = molecular target: T2, Protein lin-28 homolog A (Mus musculus) (UniProt Q8K3Y3); experiment: as §1; outline: as §2
# T2 sequence (whole entry): T1 sequence (Q8K3Y3 whole entry)
# [3] = molecular target: T3, Protein lin-28 homolog B (Homo sapiens) (UniProt Q6ZN17); experiment: Binding affinity to human N-terminal Halo-fused/biotin-labelled Lin28B expressed in Escherichia coli BL21(DE3) assessed as inhibition of protein interaction with pre-Let-7d microRNA measured after 1 hr by cat-ELCCA
# T3 sequence (whole entry): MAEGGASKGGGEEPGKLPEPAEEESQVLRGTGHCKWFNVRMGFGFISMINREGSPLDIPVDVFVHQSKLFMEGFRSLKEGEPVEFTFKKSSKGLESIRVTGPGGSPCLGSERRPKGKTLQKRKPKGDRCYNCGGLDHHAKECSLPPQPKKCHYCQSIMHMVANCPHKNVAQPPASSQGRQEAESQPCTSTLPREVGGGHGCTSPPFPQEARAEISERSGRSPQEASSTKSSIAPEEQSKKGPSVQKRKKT
# Outline: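 Human Lin28B, cloned from A549 cDNA as a HaloTag fusion, expressed in E. coli (IPTG 500 μM, overnight 37 °C), Ni-NTA purified, biotinylated with Biotin-PEG7-HaloTag ligand (10 equiv, overnight 4 °C), immobilized on streptavidin plates. TCO-labelled pre-let-7d plus compound in Tris binding buffer with ZnCl₂ and β-mercaptoethanol, 5% DMSO final, 25 °C 1 h. Bound RNA detected by mTet-HRP click chemistry and chemiluminescence. IC50 from curves.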
# [4] = Binding affinity to synthetic biotinylated pre-let-7d microRNA at 6.25 to 100 uM by surface plasmon resonance analysis
# Outline: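 SPR with biotinylated pre-let-7d immobilized at 2,300 RU on BioCap chip. Analytes at 100, 50, 25, 12.5, 6.25 μM, injected 30 μL at 30 μL/min; regeneration between cycles.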
# [5] = molecular target: T2, Protein lin-28 homolog A (Mus musculus); experiment: Binding affinity to mouse N-terminal Halo-fused/biotin-labelled Lin28A expressed in Escherichia coli BL21(DE3) assessed as inhibition of protein interaction with pre-Let-7a microRNA at 20 to 50 uM by electrophoretic mobility shift assay
# [6] = molecular target: Endoribonuclease Dicer (Homo sapiens) (UniProt Q9UPY3); experiment: Binding affinity to dicer (unknown origin) assessed as inhibition of dicer-meditated pre-let-7d microRNA maturation at 100 uM by electrophoretic mobility shift assay
# Outline: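 Dicer-mediated pre-let-7d maturation tested with compound at 100 μM; samples run with and without Dicer; procedure cited to earlier work.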
# [7] = molecular target: T2, Protein lin-28 homolog A (Mus musculus); experiment: Binding affinity to mouse N-terminal Halo-fused/biotin-labelled Lin28A expressed in Escherichia coli BL21(DE3) at 18.7 to 75 uM by surface plasmon resonance analysis
# Outline: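 SPR on BioCap chip with biotinylated HaloTag-Lin28A immobilized at 2,300 RU. Running buffer: 50 mM Tris pH 7.6, 150 mM NaCl, 1 mM β-ME, 5% glycerol, 0.05% Tween-20, 1 mM ZnCl₂, 5% DMSO. Analytes at 75, 37.5, 18.7 μM, injected 50 μL at 50 μL/min; regeneration between cycles.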
# [8] = molecular target: T2, Protein lin-28 homolog A (Mus musculus); experiment: Binding affinity to mouse N-terminal Halo-fused/biotin-labelled Lin28A expressed in Escherichia coli BL21(DE3) assessed as inhibition of protein interaction with pre-Let-7d microRNA by electrophoretic mobility shift assay
# [9] = molecular target: Eukaryotic translation initiation factor 4E/Eukaryotic translation initiation factor 4E-binding protein 1 (Homo sapiens) (UniProt P06730+Q13541); experiment: Inhibition of eIF4E-4E-BP1 (unknown origin) interaction at 100 uM by cat-ELCCA; format: protein assay
# Outline: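 Counter-screen: eIF4E–4E-BP1 interaction read by cat-ELCCA with compound at 100 μM; assay setup cited to earlier work.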
# [10] = molecular target: T2, Protein lin-28 homolog A (Mus musculus); experiment: Binding affinity to mouse N-terminal Halo-fused/biotin-labelled Lin28A expressed in Escherichia coli BL21(DE3) assessed as inhibition of protein interaction with microRNA at 20 to 50 uM by electrophoretic mobility shift assay
# Endoribonuclease Dicer (Homo sapiens), sequence (Q9UPY3 whole entry): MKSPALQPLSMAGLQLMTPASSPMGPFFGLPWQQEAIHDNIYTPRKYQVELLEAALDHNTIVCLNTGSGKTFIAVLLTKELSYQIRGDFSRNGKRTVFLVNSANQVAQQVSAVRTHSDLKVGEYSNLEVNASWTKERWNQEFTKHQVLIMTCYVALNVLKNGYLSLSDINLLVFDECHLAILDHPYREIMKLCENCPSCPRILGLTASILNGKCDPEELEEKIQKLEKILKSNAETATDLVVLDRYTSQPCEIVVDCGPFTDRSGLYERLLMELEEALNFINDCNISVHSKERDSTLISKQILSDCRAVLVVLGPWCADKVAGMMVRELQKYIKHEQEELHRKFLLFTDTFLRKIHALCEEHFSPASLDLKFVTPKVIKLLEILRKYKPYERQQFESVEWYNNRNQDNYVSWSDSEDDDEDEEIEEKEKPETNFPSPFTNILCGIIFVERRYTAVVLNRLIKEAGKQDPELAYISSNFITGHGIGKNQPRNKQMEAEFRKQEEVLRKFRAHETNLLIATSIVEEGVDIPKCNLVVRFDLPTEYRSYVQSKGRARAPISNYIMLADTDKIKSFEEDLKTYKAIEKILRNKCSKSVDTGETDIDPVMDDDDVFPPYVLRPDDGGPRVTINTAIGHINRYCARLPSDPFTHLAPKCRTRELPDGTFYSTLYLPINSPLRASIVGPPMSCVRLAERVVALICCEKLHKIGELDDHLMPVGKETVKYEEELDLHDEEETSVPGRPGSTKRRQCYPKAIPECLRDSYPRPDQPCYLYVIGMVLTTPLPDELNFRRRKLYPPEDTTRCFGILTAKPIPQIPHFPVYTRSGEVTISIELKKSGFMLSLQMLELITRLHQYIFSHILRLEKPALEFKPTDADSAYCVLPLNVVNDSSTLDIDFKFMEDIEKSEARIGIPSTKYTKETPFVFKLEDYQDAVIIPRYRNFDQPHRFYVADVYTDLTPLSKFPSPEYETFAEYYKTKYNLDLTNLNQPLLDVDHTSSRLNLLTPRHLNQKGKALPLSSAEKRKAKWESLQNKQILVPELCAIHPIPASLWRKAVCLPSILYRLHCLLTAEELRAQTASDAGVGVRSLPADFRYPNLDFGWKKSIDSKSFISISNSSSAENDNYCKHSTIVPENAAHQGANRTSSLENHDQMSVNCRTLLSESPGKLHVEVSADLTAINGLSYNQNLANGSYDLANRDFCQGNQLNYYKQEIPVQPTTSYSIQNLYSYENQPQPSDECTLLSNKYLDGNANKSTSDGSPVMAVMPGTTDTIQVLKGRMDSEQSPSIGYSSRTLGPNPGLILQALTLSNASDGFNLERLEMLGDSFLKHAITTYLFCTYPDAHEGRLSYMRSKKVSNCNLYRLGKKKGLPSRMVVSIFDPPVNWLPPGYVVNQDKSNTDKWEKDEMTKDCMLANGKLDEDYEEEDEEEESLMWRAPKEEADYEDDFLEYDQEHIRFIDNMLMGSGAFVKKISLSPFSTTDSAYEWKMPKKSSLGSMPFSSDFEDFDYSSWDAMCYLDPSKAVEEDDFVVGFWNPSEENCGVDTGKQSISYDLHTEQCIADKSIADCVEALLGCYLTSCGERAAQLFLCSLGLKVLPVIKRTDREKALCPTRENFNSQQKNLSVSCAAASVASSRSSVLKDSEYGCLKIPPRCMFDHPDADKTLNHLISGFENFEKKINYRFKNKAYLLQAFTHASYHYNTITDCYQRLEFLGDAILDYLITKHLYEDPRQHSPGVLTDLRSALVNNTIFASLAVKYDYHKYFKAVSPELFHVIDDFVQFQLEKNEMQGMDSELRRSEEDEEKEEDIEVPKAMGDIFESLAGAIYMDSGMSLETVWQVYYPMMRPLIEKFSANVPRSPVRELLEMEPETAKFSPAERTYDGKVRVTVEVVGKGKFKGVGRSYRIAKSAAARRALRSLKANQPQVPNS
# Eukaryotic translation initiation factor 4E/Eukaryotic translation initiation factor 4E-binding protein 1 (Homo sapiens), sequence (P06730 2-217 limits assumed): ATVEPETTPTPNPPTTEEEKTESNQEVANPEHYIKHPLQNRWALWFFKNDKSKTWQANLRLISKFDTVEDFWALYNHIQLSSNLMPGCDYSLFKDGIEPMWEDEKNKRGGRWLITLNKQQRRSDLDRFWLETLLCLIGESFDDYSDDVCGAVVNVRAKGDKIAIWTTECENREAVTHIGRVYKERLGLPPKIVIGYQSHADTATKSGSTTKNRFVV
# Eukaryotic translation initiation factor 4E/Eukaryotic translation initiation factor 4E-binding protein 1 (Homo sapiens), sequence (Q13541 2-118 partner limits assumed): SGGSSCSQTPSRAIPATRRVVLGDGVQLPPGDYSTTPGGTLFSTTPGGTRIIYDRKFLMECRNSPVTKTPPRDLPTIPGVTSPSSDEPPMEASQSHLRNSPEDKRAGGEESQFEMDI
IC50 [1] [µM],SMILES,further results
8.3,Cc1ccc(S(=O)(=O)Nc2ccc(F)cc2NS(=O)(=O)c2ccc(C)cc2)cc1,inhibition [3]: Active; Activity [4]: inactive; inhibition [5]: Active; inhibition [6]: inactive; Activity [7]: Active; inhibition [8]: Active; inhibition [9]: inactive; inhibition [10]: Active
11.7,Cc1ccc(S(=O)(=O)Nc2ccc(C)cc2NS(=O)(=O)c2ccc(F)cc2)cc1,
27.3,O=S(=O)(Nc1ccccc1NS(=O)(=O)c1ccc(Cl)cc1)c1ccc(F)cc1,
10.4,Cc1ccc(S(=O)(=O)Nc2ccc(C)cc2NS(=O)(=O)c2cccc(C(F)(F)F)c2)cc1,inhibition [3]: Active; inhibition [5]: Active; inhibition [6]: inactive; inhibition [8]: Active; inhibition [10]: Active
4.3,Cc1ccc(NS(=O)(=O)c2cccc(Cl)c2)c(NS(=O)(=O)c2cccc(Cl)c2)c1,
10.8,O=S(=O)(Nc1ccccc1NS(=O)(=O)c1cccc(Cl)c1)c1ccc(F)cc1,
16.2,O=S(=O)(Nc1ccccc1NS(=O)(=O)c1cccc(Br)c1)c1ccc(F)cc1,
17.5,O=S(=O)(Nc1ccccc1NS(=O)(=O)c1ccc(Br)cc1)c1ccc(Br)cc1,
28.3,O=S(=O)(Nc1ccccc1NS(=O)(=O)c1ccc(F)cc1)c1ccc(F)cc1,
3.7,Cc1ccc(S(=O)(=O)Nc2ccc(F)cc2NS(=O)(=O)c2ccc(C)c(Cl)c2)cc1Cl,

# The next lines start with the compound.
SMILES,IC50 [1] [µM],further results
O=S(=O)(Nc1ccccc1NS(=O)(=O)c1ccccc1)c1ccccc1,32.2,
O=S(=O)(c1ccccc1)N1CCN(S(=O)(=O)c2ccccc2)c2ccccc21,,inhibition [2]: inactive
COc1ccc(S(=O)(=O)Nc2ccccc2NS(=O)(=O)c2ccc(F)cc2)cc1,17.2,
Cc1ccc(S(=O)(=O)Nc2ccccc2NS(=O)(=O)c2ccc(C)c(Cl)c2)cc1Cl,2.3,
Nc1ccccc1NS(=O)(=O)c1ccccc1,,inhibition [2]: inactive
O=S(=O)(Nc1ccccc1NS(=O)(=O)c1ccc(Cl)cc1)c1ccc(Cl)cc1,27.5,
Cc1ccc(NS(=O)(=O)c2ccc(F)cc2)c(NS(=O)(=O)c2ccc(F)cc2)c1,16.2,
Cc1ccc(NS(=O)(=O)c2ccc(Cl)cc2)c(NS(=O)(=O)c2ccc(Cl)cc2)c1,28.4,
Cc1ccc(NS(=O)(=O)c2ccccc2)c(NS(=O)(=O)c2ccccc2)c1,28.8,
O=C(Nc1ccccc1NC(=O)c1ccccc1)c1ccccc1,,inhibition [2]: inactive
O=S(=O)(Nc1ccccc1NS(=O)(=O)c1ccc(F)cc1)c1ccccc1,13.9,
CC(=O)Nc1ccc(S(=O)(=O)Nc2ccccc2NS(=O)(=O)c2ccc(NC(C)=O)cc2)cc1,62.5,
O=S(=O)(Nc1cccc(NS(=O)(=O)c2ccccc2)c1)c1ccccc1,,inhibition [2]: inactive
O=S(=O)(Nc1ccccc1NS(=O)(=O)c1cccc(Cl)c1)c1cccc(Cl)c1,5.7,
Cc1ccc(S(=O)(=O)Nc2ccc(C)cc2NS(=O)(=O)c2ccc(C)cc2)cc1,14.1,
COc1ccc(S(=O)(=O)Nc2ccccc2NS(=O)(=O)c2ccc(OC)cc2)cc1,16.7,

# — ChEMBL document CHEMBL4145627, “Expansion of cat-ELCCA for the Discovery of Small Molecule Inhibitors of the Pre-let-7-Lin28 RNA-Protein Interaction” (ACS Med Chem Lett, 2018)
